≈ marks a conversion by molar mass, not a printed value. Where only a bound is given, the exact number is not on record here.

In data set [1] the test system is Staphylococcus aureus. The data set can be described thus: Antibacterial activity against vancomycin/methicillin-resistant Staphylococcus aureus VRS2 clinical isolate after 16 to 20 hrs by broth microdilution method. In kind it is functional.
For data set [2], the system named is Staphylococcus epidermidis. The data set can be described thus: Antibacterial activity against Staphylococcus epidermidis ATCC 35547 after 16 to 20 hrs by broth microdilution method. In kind it is functional. A general note: Broth dilution looks for growth in wells or tubes with falling amounts of substance.
The subject of data set [3] is Staphylococcus haemolyticus. The data set can be described thus: Antibacterial activity against Staphylococcus haemolyticus ATCC 29970 after 16 to 20 hrs by broth microdilution method. In kind it is functional.
The test system of the next data set is Streptococcus oralis. Description: Antibacterial activity against Streptococcus oralis ATCC 9811 after 16 to 20 hrs by broth microdilution method. In kind it is functional.
In another data set the test system is Streptococcus pyogenes. Description: Antibacterial activity against Streptococcus pyogenes ATCC 49399 after 16 to 20 hrs by broth microdilution method. In kind it is functional.
For the next data set, the system named is Bacillus cereus. The data set can be described thus: Antibacterial activity against Bacillus cereus ATCC 13061 after 16 to 20 hrs by broth microdilution method. In kind it is functional.
Another data set relates to Bacillus licheniformis. The data set can be described thus: Antibacterial activity against Bacillus licheniformis ATCC 12759 after 16 to 20 hrs by broth microdilution method. In kind it is functional.
For data set [4], the system named is Enterococcus faecalis. The data set can be described thus: Antibacterial activity against Enterococcus faecalis ATCC 29212 after 16 to 20 hrs by broth microdilution method. In kind it is functional.
Data set [5] has as its system Enterococcus faecalis. Description: Antibacterial activity against vancomycin-susceptible Enterococcus faecalis 201 clinical isolate after 16 to 20 hrs by broth microdilution method. In kind it is functional.
Data set [6] concerns Enterococcus faecalis. Description: Antibacterial activity against vancomycin-resistant Enterococcus faecalis 99 clinical isolate after 16 to 20 hrs by broth microdilution method. In kind it is functional.
Data set [7] concerns Enterococcus faecium. The data set can be described thus: Antibacterial activity against vancomycin-susceptible Enterococcus faecium 119-39A clinical isolate after 16 to 20 hrs by broth microdilution method. In kind it is functional.
Data set [8] has as its system Enterococcus faecium. The data set can be described thus: Antibacterial activity against Enterococcus faecium NCTC 7171 after 16 to 20 hrs by broth microdilution method. In kind it is functional.
Data set [9] can be described thus: Plasma protein binding in human at 10 uM after 6 hrs by equilibrium dialysis assay. In kind it is ADME, cell-free.
For another data set, the system named is HepG2. The data set can be described thus: Cytotoxicity against human HepG2 cells assessed as cell viability after 16 hrs by XTT assay. In kind it is cell-based. To be noted: HepG2, 16 h. In short, it runs like this:
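HepG2 cells were run in triplicate in an XTT viability assay. IC50 was derived from the concentration–response data.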

Data set [10] concerns Staphylococcus aureus. The data set can be described thus: Antibacterial activity against mecA-positive, methicillin/oxacillin/tetracycline-resistant and vancomycin/linezolid susceptible Staphylococcus aureus ATCC 27660 after 16 to 20 hrs by broth microdilution method. In kind it is functional.
Data set [11] concerns Staphylococcus aureus. Description: Antibacterial activity against mecA-positive, methicillin/oxacillin/tetracycline-resistant and vancomycin/linezolid susceptible Staphylococcus aureus COL after 16 to 20 hrs by broth microdilution method. In kind it is functional.
For data set [12], the system named is Staphylococcus aureus. The data set can be described thus: Antibacterial activity against mecA-positive, ciprofloxacin/gentamicin/oxacillin/penicillin/linezolid-resistant Staphylococcus aureus NRS120 after 16 to 20 hrs by broth microdilution method. In kind it is functional.
The test system of data set [13] is Staphylococcus aureus. The data set can be described thus: Antibacterial activity against vancomycin/methicillin-resistant Staphylococcus aureus VRS1 clinical isolate after 16 to 20 hrs by broth microdilution method. In kind it is functional.
Data set [14] concerns Enterococcus faecium. Description: Antibacterial activity against vancomycin-resistant Enterococcus faecium 106 clinical isolate after 16 to 20 hrs by broth microdilution method.
The nature of data set [15]: Plasma protein binding in human by equilibrium dialysis assay. (In equilibrium dialysis only unbound substance equilibrates across the membrane.)
For data set [16], the system named is Staphylococcus aureus. The data set can be described thus: Antibacterial activity against methicillin-sensitive Staphylococcus aureus ATCC 29213 after 16 to 20 hrs by broth microdilution method. In kind it is functional.
Data set [17] concerns Staphylococcus aureus. Description: Antibacterial activity against mecA-positive, ciprofloxacin/gentamicin/oxacillin/penicillin/linezolid-resistant Staphylococcus aureus NRS119 after 16 to 20 hrs by broth microdilution method. In kind it is functional.
Data set [18] relates to Staphylococcus aureus. The data set can be described thus: Antibacterial activity against methicillin-resistant Staphylococcus aureus ATCC 27660 in po dosed ICR mouse peritonitis infection model assessed as survival rate administered at 1 hr post infection. The conditions noted are these: ATCC 27660, po. In kind it is functional. In outline:
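Female ICR mice, 6–8 weeks, given 0.5 mL ip of S. aureus (final 5×10^7 cfu/mL in 5% mucin). Six mice per dose level; a single oral dose at 1 h post-infection.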

Take `FC(F)(F)c1ccc(Oc2ccc(-c3noc(-c4n[nH]cc4Cl)n3)cc2)cc1`: the MIC with Staphylococcus aureus [1] is 0.5 µg/mL (≈ 1.23 µM); in data set [2] it was over 128 µg/mL; in data set [3] it was over 128 µg/mL; against Streptococcus oralis, over 128 µg/mL; against Streptococcus pyogenes, over 128 µg/mL; in the data set on Bacillus cereus, over 128 µg/mL. In addition, the MIC is over 128 µg/mL in the data set with Bacillus licheniformis; over 128 µg/mL with Enterococcus faecalis [4]; over 128 µg/mL in the data set on Enterococcus faecalis [5]; over 128 µg/mL with Enterococcus faecalis [6]; over 128 µg/mL in the data set with Enterococcus faecium [7]; 16 µg/mL (≈ 39.3 µM) in the data set with Enterococcus faecium [8]. For the same compound, the MIC against Staphylococcus aureus [10] is 2 µg/mL (≈ 4.92 µM); against Staphylococcus aureus [11], over 128 µg/mL; in the data set on Staphylococcus aureus [12] it was 64 µg/mL (≈ 157 µM); in the data set on Staphylococcus aureus [13] it was 1 µg/mL (≈ 2.46 µM); in the data set with Enterococcus faecium [14], over 128 µg/mL. For the same compound, the PPB in data set [9] is on record as 97.8%. Also, the IC50 in the data set with HepG2 is 24.1 µg/mL (≈ 59.3 µM).
Turning to `CCCCCCCCCC(=O)N[C@@H](Cc1c[nH]c2ccccc12)C(=O)N[C@H](CC(N)=O)C(=O)N[C@@H](CC(=O)O)C(=O)N[C@@H]1C(=O)NCC(=O)N[C@@H](CCCN)C(=O)N[C@@H](CC(=O)O)C(=O)N[C@H](C)C(=O)N[C@@H](CC(=O)O)C(=O)NCC(=O)N[C@H](CO)C(=O)N[C@@H]([C@H](C)CC(=O)O)C(=O)N[C@@H](CC(=O)c2ccccc2N)C(=O)O[C@@H]1C`, the fraction unbound in data set [15] is under 0.09.
In data set [15], `CO[C@H]1/C=C/O[C@@]2(C)Oc3c(C)c(O)c4c(O)c(c(/C=N/N5CCN(C)CC5)c(O)c4c3C2=O)NC(=O)/C(C)=C\C=C\[C@H](C)[C@H](O)[C@@H](C)[C@@H](O)[C@@H](C)[C@H](OC(C)=O)[C@@H]1C` [RIFAMPIN] came in with a fraction unbound of under 0.09.
On to `C#Cc1c[nH]nc1-c1nc(-c2ccc(Oc3ccc(C(F)(F)F)cc3)cc2)no1`, for which the MIC in the data set with Staphylococcus aureus [1] is 0.5 µg/mL (≈ 1.26 µM); in data set [2], over 128 µg/mL; in [3], over 128 µg/mL; against Streptococcus oralis it was over 128 µg/mL; with Streptococcus pyogenes it was over 128 µg/mL; against Bacillus cereus, over 128 µg/mL. The MIC in the data set on Bacillus licheniformis, in the data set on Enterococcus faecalis [4], in the data set with Enterococcus faecalis [5], in the data set with Enterococcus faecalis [6], with Enterococcus faecium [7] and with Enterococcus faecium [8] was over 128 µg/mL each time. The MIC against Staphylococcus aureus [16] was 0.25 µg/mL (≈ 0.631 µM); in the data set with Staphylococcus aureus [10], 0.5 µg/mL (≈ 1.26 µM); against Staphylococcus aureus [11], over 128 µg/mL; against Staphylococcus aureus [17], 32 µg/mL (≈ 80.7 µM); in the data set on Staphylococcus aureus [12], over 128 µg/mL; in the data set with Staphylococcus aureus [13], 1 µg/mL (≈ 2.52 µM). Further, in the data set with Enterococcus faecium [14], the MIC was over 128 µg/mL. The compound further registered a PPB in data set [9] of 96.4%. Also, in the data set on HepG2, the IC50 is 9.8 µg/mL (≈ 24.7 µM).
Regarding `CN[C@H](CC(C)C)C(=O)N[C@H]1C(=O)N[C@@H](CC(N)=O)C(=O)N[C@H]2C(=O)N[C@H]3C(=O)N[C@H](C(=O)N[C@H](C(=O)O)c4cc(O)cc(O)c4-c4cc3ccc4O)[C@H](O)c3ccc(c(Cl)c3)Oc3cc2cc(c3O[C@@H]2O[C@H](CO)[C@@H](O)[C@H](O)[C@H]2O[C@H]2C[C@](C)(N)[C@H](O)[C@H](C)O2)Oc2ccc(cc2Cl)[C@H]1O` [VANCOMYCIN], the MIC in data set [2] is 16 µg/mL (≈ 11 µM); against Streptococcus pyogenes, 0.6 µg/mL (≈ 0.414 µM); against Enterococcus faecalis [4] it was 2 µg/mL (≈ 1.38 µM); with Enterococcus faecium [14], 256 µg/mL (≈ 177 µM).
For the compound `Nc1ccc(-c2nc(-c3ccc(Oc4ccc(F)cc4)cc3)no2)cc1`, the MIC against Staphylococcus aureus [16] was at least 128 µg/mL.
In turn, `Nc1c[nH]nc1-c1nc(-c2ccc(Oc3ccc(F)cc3)cc2)no1` displayed an MIC in the data set on Staphylococcus aureus [16] of 16 µg/mL (≈ 47.4 µM).
On to `CC(C)CNc1c[nH]nc1-c1nc(-c2ccc(Oc3ccc(C(F)(F)F)cc3)cc2)no1`, for which the MIC against Staphylococcus aureus [16] was at least 128 µg/mL.
Take `FC(F)(F)c1ccc(Oc2ccc(-c3noc(-c4nc[nH]n4)n3)cc2)cc1`: in the data set on Staphylococcus aureus [16], the MIC is at least 128 µg/mL.
Still for that read-out and setting: in the case of `Fc1ccc(Oc2ccc(-c3noc(-c4n[nH]cc4I)n3)cc2)cc1` it was 4 µg/mL (≈ 8.92 µM).
In the data set with Staphylococcus aureus [16], `Oc1cc(-c2nc(-c3ccc(Oc4ccccc4)cc3)no2)ccc1I` gave an MIC of at least 128 µg/mL.
As to `Fc1ccc(Oc2ccc(-c3noc(-c4n[nH]cc4Cl)n3)cc2)cc1`, the MIC (in data set [2]; in data set [3]; against Streptococcus oralis; in the data set with Streptococcus pyogenes; in the data set with Bacillus cereus; with Bacillus licheniformis) was over 128 µg/mL in each case. Further, the MIC was over 128 µg/mL with Enterococcus faecalis [4]; over 128 µg/mL with Enterococcus faecalis [5]; over 128 µg/mL against Enterococcus faecalis [6]; over 128 µg/mL in the data set on Enterococcus faecium [7]; 32 µg/mL (≈ 89.7 µM) with Enterococcus faecium [8]; 1 µg/mL (≈ 2.8 µM) with Staphylococcus aureus [16]. Besides, the MIC in the data set on Staphylococcus aureus [11] is over 128 µg/mL; in the data set with Staphylococcus aureus [17], 2 µg/mL (≈ 5.61 µM); with Staphylococcus aureus [12], 64 µg/mL (≈ 179 µM); against Staphylococcus aureus [13] it was 1 µg/mL (≈ 2.8 µM); in the data set with Enterococcus faecium [14], over 128 µg/mL. For the same compound, the PPB in [9] is reported as 94.5%. Besides, in the data set with HepG2, the IC50 amounted to 18.2 µg/mL (≈ 51 µM).
The compound `CC(=O)N1CCC(c2nc(-c3ccc(Oc4ccc(F)cc4)cc3)no2)CC1` had an MIC against Staphylococcus aureus [16] of at least 128 µg/mL.
Same read-out and setting: in the case of `c1ccc(Oc2ccc(-c3noc(-c4ccncc4)n3)cc2)cc1` it was at least 128 µg/mL; in that of `O=C1CC(c2nc(-c3ccc(Oc4ccc(C(F)(F)F)cc4)cc3)no2)NC(=O)N1` (stereo unspecified), at least 128 µg/mL.
Turning to `CC(=O)NC[C@H]1CN(c2ccc(N3CCOCC3)c(F)c2)C(=O)O1` [LINEZOLID], the MIC in [2] amounted to 1 µg/mL (≈ 2.96 µM); in data set [3], 2 µg/mL (≈ 5.93 µM); in the data set on Streptococcus oralis, 1 µg/mL (≈ 2.96 µM); with Streptococcus pyogenes, 1 µg/mL (≈ 2.96 µM); in the data set on Bacillus cereus, 1 µg/mL (≈ 2.96 µM); with Bacillus licheniformis it was 1 µg/mL (≈ 2.96 µM). For the same compound, the MIC against Enterococcus faecium [7] turned out to be 2 µg/mL (≈ 5.93 µM); against Enterococcus faecium [8], 2 µg/mL (≈ 5.93 µM); against Staphylococcus aureus [17], 32 µg/mL (≈ 94.9 µM); against Staphylococcus aureus [12], 32 µg/mL (≈ 94.9 µM); in the data set on Enterococcus faecium [14] it was 1 µg/mL (≈ 2.96 µM). Moreover, the ED50 in the data set on Staphylococcus aureus [18] is 2.8 mg/kg.

One may read the MIC as the lowest concentration that inhibits growth of the organism. In general, IC50 refers to the concentration that inhibits the measured activity by half. A word on the fraction unbound: it is the share of the substance not bound to proteins or other matrix. As a reminder, the ED50 is the midpoint of the dose-response relation.

Values taken from ChEMBL document CHEMBL3407479, “Structure-activity relationship for the oxadiazole class of antibiotics” (J Med Chem, 2015).
